Among the data in ChEMBL document CHEMBL2069235, “Synthesis and biological evaluation of tyrosine modified analogues of the α4β7 integrin inhibitor biotin-R₈ERY” (Bioorg Med Chem, 2012) are inhibition values, retold here.

Broadly, the inhibition is the percentage by which the read-out fell short of the control.

Assay type in all cases: cell-based
Assay [1] addresses T1, Integrin alpha-4/beta-7 (Mus musculus) (UniProt Q00651+P26011). As to the kind of experiment: Inhibition of alpha4beta7 assessed as inhibition of Mn(2+)-activated adhesion of mouse TK-1 T cells to mouse MAdCAM-1 at 50 uM incubated for 1 hr by cell adhesion assay. The method, boiled down:
(§1)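 TK-1 cells (mouse AKR/Cum α4β7+/α4β1− CD8 T lymphoma), grown at 37 °C in RPMI 1640 with 10% FCS and 0.05 mM β-mercaptoethanol, were washed and held 1 h at room temperature in HBSS/10 mM Hepes with peptide. They were then activated with 2 mM MnCl₂ and added at 10⁶ cells/well to glass slides coated with mouse MAdCAM-1-Fc (10 μg/ml, FBS-blocked). Adhesion ran 30 min.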

Assay [2] has as its target T1, Integrin alpha-4/beta-7 (Mus musculus). Briefly: Inhibition of alpha4beta7 assessed as inhibition of Mn(2+)-activated adhesion of mouse TK-1 T cells to mouse MAdCAM-1 at 100 uM incubated for 1 hr by cell adhesion assay. The method, boiled down: as §1
For assay [3] the target is unchanged. As to the kind of experiment: Inhibition of alpha4beta7 assessed as inhibition of Mn(2+)-activated adhesion of mouse TK-1 T cells to mouse MAdCAM-1 at 25 uM incubated for 1 hr by cell adhesion assay. In outline: as §1
Assay [4] has the same target. As to the kind of experiment: Inhibition of alpha4beta7 assessed as inhibition of Mn(2+)-activated adhesion of mouse TK-1 T cells to mouse MAdCAM-1 at <5 to 10 uM incubated for 1 hr by cell adhesion assay. In outline:
as §1

Calls of active or inactive are those of the source. The rule behind the calls is not given here. *1 amine or outer side, *2 acyl side, *3 side chain or, on linkers, in order; H or OH if unused. Where a SMILES comes first, the peptide text is derived from it. [ ]: non-standard residue; d: D form. The star is where a group is joined. X3 = COc1cccc(OC)c1-c1ccc(C[C@H](N[*:1])C(=O)[*:2])cc1; X5 = N#Cc1ccc(-c2ccc(C[C@H](N[*:1])C(=O)[*:2])cc2)cc1; X4 = O=C([C@H](Cc1ccc(C2=CCCCC2)cc1)N[*:1])[*:2]; Biotin = O=C1N[C@H]2[C@H](CS[C@H]2CCCCC(=O)*)N1; X1 = O=C([C@H](Cc1ccc(C2CCCCC2)cc1)N[*:1])[*:2]

Regarding `N=C(N)NCCC[C@H](NC(=O)CCCC[C@@H]1SC[C@@H]2NC(=O)N[C@@H]21)C(=O)N[C@@H](CCCNC(=N)N)C(=O)N[C@@H](CCCNC(=N)N)C(=O)N[C@@H](CCCNC(=N)N)C(=O)N[C@@H](CCCNC(=N)N)C(=O)N[C@@H](CCCNC(=N)N)C(=O)N[C@@H](CCCNC(=N)N)C(=O)N[C@@H](CCCNC(=N)N)C(=O)N[C@@H](CCC(=O)O)C(=O)N[C@@H](CCCNC(=N)N)C(=O)N[C@@H](Cc1ccc(C2CCCCC2)cc1)C(=O)O` (Biotin-RRRRRRRRER[X1]-OH), the inhibition was 71.7% in assay [1] and 64.8% in assay [2]. In addition, the inhibition entry in assay [3] is “Active”. For the same molecule, in assay [4], the inhibition result is “inactive”.
Regarding `COc1cccc(OC)c1-c1ccc(C[C@H](NC(=O)[C@H](CCCNC(=N)N)NC(=O)[C@H](CCC(=O)O)NC(=O)[C@H](CCCNC(=N)N)NC(=O)[C@H](CCCNC(=N)N)NC(=O)[C@H](CCCNC(=N)N)NC(=O)[C@H](CCCNC(=N)N)NC(=O)[C@H](CCCNC(=N)N)NC(=O)[C@H](CCCNC(=N)N)NC(=O)[C@H](CCCNC(=N)N)NC(=O)[C@H](CCCNC(=N)N)NC(=O)CCCC[C@@H]2SC[C@@H]3NC(=O)N[C@@H]32)C(=O)O)cc1` (Biotin-RRRRRRRRER[X3]-OH), the figures for the inhibition in assay [1] and in assay [2] were 38.3% and 50.9%, respectively.
On to `N#Cc1ccc(-c2ccc(C[C@H](NC(=O)[C@H](CCCNC(=N)N)NC(=O)[C@H](CCC(=O)O)NC(=O)[C@H](CCCNC(=N)N)NC(=O)[C@H](CCCNC(=N)N)NC(=O)[C@H](CCCNC(=N)N)NC(=O)[C@H](CCCNC(=N)N)NC(=O)[C@H](CCCNC(=N)N)NC(=O)[C@H](CCCNC(=N)N)NC(=O)[C@H](CCCNC(=N)N)NC(=O)[C@H](CCCNC(=N)N)NC(=O)CCCC[C@@H]3SC[C@@H]4NC(=O)N[C@@H]43)C(=O)O)cc2)cc1` (Biotin-RRRRRRRRER[X5]-OH), for which the inhibition was found to be 45% in assay [1] and 57% in assay [2].
On to `N=C(N)NCCC[C@H](NC(=O)CCCC[C@@H]1SC[C@@H]2NC(=O)N[C@@H]21)C(=O)N[C@@H](CCCNC(=N)N)C(=O)N[C@@H](CCCNC(=N)N)C(=O)N[C@@H](CCCNC(=N)N)C(=O)N[C@@H](CCCNC(=N)N)C(=O)N[C@@H](CCCNC(=N)N)C(=O)N[C@@H](CCCNC(=N)N)C(=O)N[C@@H](CCCNC(=N)N)C(=O)N[C@@H](CCC(=O)O)C(=O)N[C@@H](CCCNC(=N)N)C(=O)N[C@@H](Cc1ccc(C2=CCCCC2)cc1)C(=O)O` (Biotin-RRRRRRRRER[X4]-OH), for which the inhibition in assay [1] is 49.7%; in assay [2], 59.1%.
